Measurements taken from ChEMBL document CHEMBL1143579, “Synthesis and pharmacology of N1-substituted piperazine-2,3-dicarboxylic acid derivatives acting as NMDA receptor antagonists” (J Med Chem, 2005).

Assays:
[1] = Inhibitory constant against (S)-glutamate and glycine evoked currents mediated by N-methyl-D-aspartate glutamate receptor NR1a/NR2D expressed in Xenopus oocytes; assay type: cell-based, Rattus norvegicus; conditions: oocyte
Summary of the method: (§1)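 Xenopus laevis oocytes were injected with NR1a and NR2 subunit RNA (1:3 molar ratio, 15-30 ng total) and held in ND-96 at 17 °C for 1-5 days. The steady plateau response to bath-applied 10 µM L-glutamate plus 10 µM glycine was measured. Apparent Ki was obtained as IC50(obs)/(1 + [agonist]/EC50).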

[2] = biological target: Glutamate NMDA receptor; Grin1/Grin2a (Rattus norvegicus, UniProt P35439+Q00959); assay: Inhibitory constant against (S)-glutamate and glycine evoked currents mediated by N-methyl-D-aspartate glutamate receptor NR1a/NR2A expressed in Xenopus oocytes; assay type: cell-based, Oocyte; summary of the method: as §1
Glutamate NMDA receptor; Grin1/Grin2a, sequence (Q00959 whole entry, other chains not shown): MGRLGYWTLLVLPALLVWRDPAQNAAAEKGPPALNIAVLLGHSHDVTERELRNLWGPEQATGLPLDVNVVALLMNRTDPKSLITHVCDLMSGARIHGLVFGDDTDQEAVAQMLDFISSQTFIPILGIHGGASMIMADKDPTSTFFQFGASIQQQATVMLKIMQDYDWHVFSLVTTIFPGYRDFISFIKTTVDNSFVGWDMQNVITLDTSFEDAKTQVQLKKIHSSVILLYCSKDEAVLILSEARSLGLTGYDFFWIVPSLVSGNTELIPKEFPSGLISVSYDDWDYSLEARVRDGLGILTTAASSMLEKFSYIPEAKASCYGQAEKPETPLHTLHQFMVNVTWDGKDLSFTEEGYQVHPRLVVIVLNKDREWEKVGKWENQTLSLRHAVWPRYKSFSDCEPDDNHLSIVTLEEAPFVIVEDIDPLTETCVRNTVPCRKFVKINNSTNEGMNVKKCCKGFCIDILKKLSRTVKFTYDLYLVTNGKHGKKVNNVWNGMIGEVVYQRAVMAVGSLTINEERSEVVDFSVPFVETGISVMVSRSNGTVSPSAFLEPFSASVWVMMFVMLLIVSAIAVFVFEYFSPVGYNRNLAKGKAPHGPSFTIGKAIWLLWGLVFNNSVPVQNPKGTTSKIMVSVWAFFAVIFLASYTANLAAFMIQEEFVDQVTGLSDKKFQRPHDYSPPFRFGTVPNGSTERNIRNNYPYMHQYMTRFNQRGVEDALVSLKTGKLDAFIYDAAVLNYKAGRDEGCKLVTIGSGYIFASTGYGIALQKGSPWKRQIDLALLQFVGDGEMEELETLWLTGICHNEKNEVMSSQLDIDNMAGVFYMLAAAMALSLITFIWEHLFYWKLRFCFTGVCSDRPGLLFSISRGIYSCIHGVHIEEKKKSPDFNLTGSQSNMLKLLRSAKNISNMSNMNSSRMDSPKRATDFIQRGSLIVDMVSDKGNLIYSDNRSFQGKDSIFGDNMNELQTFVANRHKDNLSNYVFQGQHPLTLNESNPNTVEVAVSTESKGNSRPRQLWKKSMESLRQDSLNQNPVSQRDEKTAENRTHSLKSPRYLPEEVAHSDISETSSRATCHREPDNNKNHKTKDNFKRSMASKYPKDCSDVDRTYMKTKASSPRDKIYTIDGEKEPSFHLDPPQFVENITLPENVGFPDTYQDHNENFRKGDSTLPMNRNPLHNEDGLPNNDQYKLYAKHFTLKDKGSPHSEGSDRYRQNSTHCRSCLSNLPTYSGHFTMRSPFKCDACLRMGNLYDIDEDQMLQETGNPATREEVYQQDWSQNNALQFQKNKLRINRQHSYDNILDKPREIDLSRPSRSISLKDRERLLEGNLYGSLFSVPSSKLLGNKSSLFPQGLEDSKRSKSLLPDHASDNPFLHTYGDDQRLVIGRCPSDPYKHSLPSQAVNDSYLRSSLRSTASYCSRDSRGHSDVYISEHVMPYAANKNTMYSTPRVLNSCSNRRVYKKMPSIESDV

[3] = biological target: Glutamate NMDA receptor; Grin1/Grin2b (Rattus norvegicus, UniProt P35439+Q00960); assay: Inhibitory constant against (S)-glutamate and glycine evoked currents mediated by N-methyl-D-aspartate glutamate receptor NR1a/NR2B expressed in Xenopus oocytes; assay type: cell-based, Oocyte
Glutamate NMDA receptor; Grin1/Grin2b, sequence (Q00960 whole entry, other chains not shown): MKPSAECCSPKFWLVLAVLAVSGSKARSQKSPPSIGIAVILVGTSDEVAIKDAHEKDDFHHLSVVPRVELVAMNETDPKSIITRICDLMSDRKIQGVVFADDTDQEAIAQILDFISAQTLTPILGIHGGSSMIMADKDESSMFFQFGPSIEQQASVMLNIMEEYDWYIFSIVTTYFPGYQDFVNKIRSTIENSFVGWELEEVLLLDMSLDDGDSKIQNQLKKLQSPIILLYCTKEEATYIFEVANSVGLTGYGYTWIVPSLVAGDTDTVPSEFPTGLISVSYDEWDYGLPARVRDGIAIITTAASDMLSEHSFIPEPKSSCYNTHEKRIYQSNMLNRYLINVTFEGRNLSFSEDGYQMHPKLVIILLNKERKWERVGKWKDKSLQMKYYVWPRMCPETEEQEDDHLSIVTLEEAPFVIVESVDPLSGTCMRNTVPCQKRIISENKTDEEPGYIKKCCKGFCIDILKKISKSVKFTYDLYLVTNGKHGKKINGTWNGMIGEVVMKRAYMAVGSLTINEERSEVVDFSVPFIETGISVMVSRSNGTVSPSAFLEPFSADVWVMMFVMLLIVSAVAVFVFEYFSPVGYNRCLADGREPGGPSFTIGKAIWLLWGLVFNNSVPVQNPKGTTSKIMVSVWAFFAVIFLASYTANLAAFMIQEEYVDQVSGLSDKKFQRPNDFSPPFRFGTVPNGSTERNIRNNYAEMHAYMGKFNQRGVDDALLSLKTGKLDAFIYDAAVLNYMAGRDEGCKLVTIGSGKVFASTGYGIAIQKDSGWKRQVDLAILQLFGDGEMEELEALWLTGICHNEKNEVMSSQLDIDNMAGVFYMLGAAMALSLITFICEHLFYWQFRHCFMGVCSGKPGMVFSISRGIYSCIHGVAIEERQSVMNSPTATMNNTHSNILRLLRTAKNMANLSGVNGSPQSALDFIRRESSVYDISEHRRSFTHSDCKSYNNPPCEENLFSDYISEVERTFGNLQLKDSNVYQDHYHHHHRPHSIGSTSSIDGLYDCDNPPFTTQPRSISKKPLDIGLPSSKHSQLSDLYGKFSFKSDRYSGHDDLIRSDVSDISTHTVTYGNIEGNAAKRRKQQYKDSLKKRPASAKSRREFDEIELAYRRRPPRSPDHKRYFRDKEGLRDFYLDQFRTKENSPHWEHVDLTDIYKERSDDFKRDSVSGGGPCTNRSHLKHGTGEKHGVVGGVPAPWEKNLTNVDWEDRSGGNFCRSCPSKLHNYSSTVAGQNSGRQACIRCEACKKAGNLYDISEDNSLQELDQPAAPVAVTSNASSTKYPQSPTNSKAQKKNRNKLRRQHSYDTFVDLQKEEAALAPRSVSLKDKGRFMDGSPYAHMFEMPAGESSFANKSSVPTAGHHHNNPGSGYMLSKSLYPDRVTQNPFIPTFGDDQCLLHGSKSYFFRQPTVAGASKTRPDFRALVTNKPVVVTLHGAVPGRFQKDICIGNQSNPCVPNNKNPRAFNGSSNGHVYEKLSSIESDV
Summary of the method: as §1, with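 “days. Currents were recorded by two-microelectrode voltage clamp at a holding potential of […] in 116 mM NaCl, 2 mM KCl, 2 mM BaCl2, 5 mM HEPES, pH 7.4.” for “days.”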

[4] = biological target: Glutamate NMDA receptor; Grin1/Grin2c (Rattus norvegicus, UniProt P35439+Q00961); assay: Inhibitory constant against (S)-glutamate and glycine evoked currents mediated by N-methyl-D-aspartate glutamate receptor NR1a/NR2C expressed in Xenopus oocytes; assay type: cell-based, Oocyte
Glutamate NMDA receptor; Grin1/Grin2c, sequence (Q00961 whole entry, other chains not shown): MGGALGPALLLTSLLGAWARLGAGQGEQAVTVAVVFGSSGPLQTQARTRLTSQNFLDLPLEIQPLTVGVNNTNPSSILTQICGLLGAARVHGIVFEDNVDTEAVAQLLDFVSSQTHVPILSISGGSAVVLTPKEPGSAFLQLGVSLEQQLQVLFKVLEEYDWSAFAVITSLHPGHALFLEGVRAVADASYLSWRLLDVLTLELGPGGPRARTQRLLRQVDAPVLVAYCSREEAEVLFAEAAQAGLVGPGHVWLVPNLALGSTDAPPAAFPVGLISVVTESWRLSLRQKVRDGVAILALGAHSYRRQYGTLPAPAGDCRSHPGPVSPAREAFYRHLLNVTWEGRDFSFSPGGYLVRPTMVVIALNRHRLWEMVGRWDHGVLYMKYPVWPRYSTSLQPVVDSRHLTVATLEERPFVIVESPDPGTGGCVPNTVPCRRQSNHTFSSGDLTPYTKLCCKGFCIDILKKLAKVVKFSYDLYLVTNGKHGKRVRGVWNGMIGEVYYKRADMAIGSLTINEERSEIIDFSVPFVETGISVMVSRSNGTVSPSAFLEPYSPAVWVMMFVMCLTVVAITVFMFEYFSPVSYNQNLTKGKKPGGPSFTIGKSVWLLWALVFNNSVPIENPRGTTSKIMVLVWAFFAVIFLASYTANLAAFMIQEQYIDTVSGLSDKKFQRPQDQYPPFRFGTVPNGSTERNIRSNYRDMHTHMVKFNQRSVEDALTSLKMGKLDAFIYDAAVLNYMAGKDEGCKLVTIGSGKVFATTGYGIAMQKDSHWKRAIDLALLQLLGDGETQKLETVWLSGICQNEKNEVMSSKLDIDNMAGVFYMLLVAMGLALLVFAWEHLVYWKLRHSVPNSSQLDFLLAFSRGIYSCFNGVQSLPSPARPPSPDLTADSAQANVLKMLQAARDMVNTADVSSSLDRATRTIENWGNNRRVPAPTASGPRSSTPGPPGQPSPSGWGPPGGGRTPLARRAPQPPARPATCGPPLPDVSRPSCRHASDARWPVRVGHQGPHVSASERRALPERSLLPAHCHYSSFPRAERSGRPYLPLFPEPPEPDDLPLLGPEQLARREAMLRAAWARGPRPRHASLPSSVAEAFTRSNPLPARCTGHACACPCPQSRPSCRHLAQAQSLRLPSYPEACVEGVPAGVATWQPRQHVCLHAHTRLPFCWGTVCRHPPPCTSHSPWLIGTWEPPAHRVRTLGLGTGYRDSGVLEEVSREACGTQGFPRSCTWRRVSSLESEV
Summary of the method: as §1, with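 “days. Currents were recorded by two-microelectrode voltage clamp at a holding potential of […] in 116 mM NaCl, 2 mM KCl, 2 mM BaCl2, 5 mM HEPES, pH 7.4.” for “days.”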

| Compound | Ki [1] [µM] | Ki [2] [µM] | Ki [3] [µM] | Ki [4] [µM] |
| --- | --- | --- | --- | --- |
| O=C(O)[C@H]1NCCN(C(=O)c2ccccc2)[C@H]1C(=O)O | > 100 | > 100 | > 100 | > 100 |
| O=C(O)[C@H]1NCCN(C(=O)c2ccc3ccc4ccccc4c3c2)[C@H]1C(=O)O | 2.78 | 14.2 | 19.3 | 4.22 |
| O=C(O)[C@H]1NCCN(C(=O)c2ccc3c(ccc4cc(Br)ccc43)c2)[C@H]1C(=O)O | 0.15 | 0.32 | 0.25 | 0.0994 |
| O=C(O)[C@H]1NCCN(Cc2ccc3c(ccc4ccccc43)c2)[C@H]1C(=O)O | 3.18 | 11.2 | 10.2 | 2.67 |
| N[C@H](CCCCCP(=O)(O)O)C(=O)O | 17.1 | 0.49 | 4.14 | 6.42 |
| O=C(O)[C@H]1NCCN(C(=O)c2ccc(-c3ccccc3)cc2)[C@H]1C(=O)O | 4.29 | 15.8 | 5.01 | 8.98 |
| O=C(O)[C@H]1NCCN(C(=O)c2ccc3c(ccc4ccccc43)c2)[C@H]1C(=O)O | 0.125 | 0.55 | 0.31 | 0.096 |
| O=C(O)[C@@H]1NCCN(C(=O)c2ccc3c(ccc4ccccc43)c2)[C@H]1C(=O)O | 6.03 | 10.5 | 9.08 | 4.88 |
| N[C@H](CCCP(=O)(O)O)C(=O)O | 3.71 | 0.28 | 0.46 | 1.64 |

Second part, the compound after the results:

| Ki [1] [µM] | Ki [2] [µM] | Ki [3] [µM] | Ki [4] [µM] | Compound |
| --- | --- | --- | --- | --- |
| 10.9 | 13.6 | 16.2 | 8.67 | O=C(O)[C@H]1NCCN(S(=O)(=O)c2ccc(-c3ccccc3)cc2)[C@H]1C(=O)O |
| 1.94 | 0.84 | 0.3 | 0.85 | O=C(O)[C@H]1NCCN(C(=O)/C=C/c2ccc3ccccc3c2)[C@H]1C(=O)O |
| – | – | 18.2 | 3.89 | O=C(O)[C@H]1NCCN(C(=O)c2ccc3ccccc3c2)[C@H]1C(=O)O |
| 1.03 | 3.88 | 2.15 | 0.66 | O=C(O)[C@H]1NCCN(C(=O)c2ccc3c(c2)CCc2cc(Br)ccc2-3)[C@H]1C(=O)O |
| 2.17 | – | 3.25 | 1.17 | O=C(O)[C@H]1NCCN(C(=O)c2ccc3c(c2)Cc2ccccc2-3)[C@H]1C(=O)O |
| 0.037 | 0.0054 | 0.067 | 0.0116 | C[C@H](NC(c1cccc2nc(O)c(O)nc12)P(=O)(O)O)c1ccc(Br)cc1 (stereo partly specified) |
| 59.7 | 13.2 | 18 | 27 | O=C(O)[C@H]1NCCN(C(=O)/C=C/c2ccccc2)[C@H]1C(=O)O |
| 6.45 | 7.97 | 9.36 | 4.42 | O=C1c2ccccc2-c2ccc(C(=O)N3CCN[C@H](C(=O)O)[C@@H]3C(=O)O)cc21 |
| 0.57 | 1.54 | 0.76 | 0.29 | O=C(O)[C@H]1NCCN(C(=O)c2ccc3c(c2)CCc2ccccc2-3)[C@H]1C(=O)O |
| 12.9 | 42.9 | 22.1 | 8.49 | O=C(O)[C@H]1NCCN(C(=O)c2ccc(-c3ccccc3Br)cc2)[C@H]1C(=O)O |
| 8.02 | 8.78 | 13.4 | 7.38 | O=C(O)[C@H]1NCCN(C(=O)c2ccc(-c3ccc(F)cc3)cc2)[C@H]1C(=O)O |
| 1.99 | 0.041 | 0.27 | 0.63 | O=C(O)[C@H]1CN(CCCP(=O)(O)O)CCN1 |
